Marks after values point to notes of the source that are not given here.
Columns and labels:
[1] = test system: melanized C. neoformans var. grubii; assay: halo assay; assay type: cell-based, Cryptococcus neoformans var. grubii (MAT α, H99 serotype A); details: for Halo diameter: var. grubii
Summary of the method: (§1)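 Paper disks (6.5 mm) were loaded from DMSO stock solutions and air-dried 3 h at RT, then placed on lawns of target cells. The medium was defined minimal agar with 1 mM L-dopa, dopamine or epinephrine to give melanized cells. Doses were 20 μg/disk test compound, or 10 μg test compound with or without 2 μg amphotericin B per disk. Plates ran 6–8 days at 30 °C, and halo diameter (mm) and clarity were recorded.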

[2] = test system: C. neoformans var. grubii; assay: microtiter plate assay of melanization in liquid medium; assay type: cell-based, Cryptococcus neoformans var. grubii; details: for Melanization of treated cells, observed visually: 10 days, 30 °C
[3] = test system: melanized C. neoformans var. gattii; assay: halo assay; assay type: cell-based, Cryptococcus neoformans var. gattii (MAT α, serotype B)
Summary of the method: as §1

[4] = test system: laccase and melanin formation in C. neoformans; details: cited from earlier work
[5] = 20 μg/disk, 1 mM L-dopa, 30 °C, 6 to 8 days
[6] = 10 μg per disk, 1 mM L-dopa, 6 days
[7] = 20 μg per disk, 1 mM L-dopa in minimal medium, 6 to 8 days
[8] = 20 μg per disk, 1 mM dopamine in minimal medium, 6 to 8 days
[9] = 20 μg per disk, 1 mM epinephrine in minimal medium, 6 to 8 days

C[C@@H]1[C@H](O)[C@@H](C)/C=C/C=C/C=C/C=C/C=C/C=C/C=C/[C@H](O[C@@H]2O[C@H](C)[C@@H](O)[C@H](N)[C@@H]2O)C[C@@H]2O[C@](O)(C[C@@H](O)C[C@@H](O)[C@H](O)CC[C@@H](O)C[C@@H](O)CC(=O)O[C@H]1C)C[C@H](O)[C@H]2C(=O)O [AMB, amphotericin B, reference compound]
Appearance of the halo surrounding the disk ([1]; 2 μg per disk, alone, 1 mM L-dopa): clear zone of inhibition
Appearance of the halo surrounding the disk [1, 5]: very clear zone of inhibition
Melanization of treated cells, observed visually ([2]; 0.0625 μg/mL, 1 mM catecholamine): growth of melanized cells was observed

Clc1ccc(COC(Cn2ccnc2)c2ccc(Cl)cc2Cl)c(Cl)c1 (stereo not drawn) [MCZ, miconazole]
Melanization of treated cells, observed visually ([2]; 0.5 μg/mL, 1 mM catecholamine): growth of melanized cells was observed

CC[C@H]1CCCC[C@@]2(C[C@@H]3CC[C@@H]4[C@H](C(=O)OCCCCCCCCCCCCCCCC(=O)N(CCCN)CCCCN)[C@]5(CCC[C@@H](C)O5)NC(=[N+]34)N2)O1.[Cl-] [compound 1, ptilomycalin A]
Halo diameter [3, 6]: 9.50 ^b mm
Halo diameter [3, 7]: 17 ^c mm
Halo diameter [3, 8]: 18 ^c mm
Halo diameter [3, 9]: 12 ^c mm
Appearance of the halo surrounding the disk ([1]; 10 μg per disk, alone, 1 mM L-dopa): presence of non-melanized cells on the halo surrounding the disk
Appearance of the halo surrounding the disk [1, 5]: a halo of non-melanized cells were observed
Interaction with AMB in halo assay ([1]; 1 10 μg combined with AMB 2 μg per disk, 1 mM L-dopa): synergizes the fungicidal activity of AMB
Halo diameter [1, 6]: 13.5 ^b mm
Halo diameter [1, 7]: 17 ^c mm
Halo diameter [1, 8]: 15 ^c mm
Halo diameter [1, 9]: 12 ^c mm
Melanization of treated cells, observed visually ([2]; 0.8 μg/mL, 1 mM catecholamine (epinephrine, dopamine or L-dopa)): only non-melanized cells grew
Melanization of treated cells ([2]; 0.8 μg/mL, after 21 days): remained non-melanized

O=C(O)CNCP(=O)(O)O [glyphosate]
Inhibitory activity on growth or melanization ([2]; 200 μg/mL, under the authors' conditions): no significant inhibitory activity
Melanization of treated cells, observed visually ([2]; 200 μg/mL, 1 mM catecholamine): growth of melanized cells was observed
Inhibition of melanization of C. neoformans [4]: reported to inhibit melanization

C[C@@H](c1ncncc1F)[C@](O)(Cn1cncn1)c1ccc(F)cc1F [voriconazole]
Inhibition of laccase and consequent melanin formation in C. neoformans [4]: inhibition of laccase and consequent melanin formation

— PMC3523195 (Bioorganic & medicinal chemistry, 2011)
